ChEMBL document CHEMBL1144562, “Synthesis of a new class of 2-anilino substituted nicotinyl arylsulfonylhydrazides as potential anticancer and antibacterial agents” (2007)
≈ marks a conversion by molar mass, not a printed value.

Legend:
[1] = tested on: ACHN; test: Antitumor activity against ACHN cells; assay type: functional; details: Homo sapiens
[2] = tested on: SF-295; test: Antitumor activity against SF295 cells; assay type: functional; details: Homo sapiens
[3] = tested on: K562; test: Antitumor activity against K562 cells; assay type: functional; details: Homo sapiens
[4] = tested on: Pseudomonas aeruginosa; test: Antibacterial activity against Pseudomonas aeruginosa MTCC 424 after 18 hrs; assay type: functional; details: MTCC 424, 18 h
Summary of the method: (§1)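 Disc diffusion (Kirby–Bauer) on Mueller-Hinton agar inoculated with fresh bacteria at 1-5 × 10^4 cfu mL-1. Compounds were dissolved in DMF at a range of concentrations, and discs were placed in triplicate. Plates were incubated at 30 °C for 18 h. MIC was taken as the lowest concentration giving no visible bacterial growth on the plate.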

[5] = tested on: U-251; test: Antitumor activity against U251 cells; assay type: functional; details: Homo sapiens
Summary of the method: (§2)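 Tested in the NCI 60-human-tumour-cell-line panel at five concentrations, in 10-fold dilutions from 10^-4 to 10^-8 M. Three parameters were taken from the dose-response data, each as log10 of the molar concentration: GI50 (50% net growth inhibition), TGI (total growth inhibition) and LC50 (50% net cell death).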

[6] = tested on: 786-0; test: Antitumor activity against 786-0 cells; assay type: functional; details: Homo sapiens
[7] = tested on: HCC 2998; test: Antitumor activity against HCC2998 cells; assay type: functional; details: Homo sapiens
[8] = tested on: Vibrio; test: Antibacterial activity against Vibrio species after 18 hrs; assay type: functional; summary of the method: as §1
[9] = tested on: UACC-257; test: Antitumor activity against UACC257 cells; assay type: functional; details: Homo sapiens; summary of the method: as §2
[10] = tested on: EKVX; test: Antitumor activity against EKVX cells; assay type: functional; details: Homo sapiens
[11] = tested on: Hs-578T; test: Antitumor activity against HS578T cells; assay type: functional; details: Homo sapiens
[12] = tested on: HCT-116; test: Antitumor activity against HCT116 cells; assay type: functional; details: Homo sapiens
[13] = Antitumor activity against LOX IMV1 cells; assay type: functional; details: Homo sapiens
[14] = tested on: RXF 393; test: Antitumor activity against RXF393 cells; assay type: functional; details: Homo sapiens
[15] = tested on: HCT-15; test: Antitumor activity against HCT15 cells; assay type: functional; details: Homo sapiens
[16] = tested on: Bacillus subtilis; test: Antibacterial activity against Bacillus subtilis MTCC 441 after 18 hrs; assay type: functional; details: MTCC 441, 18 h; summary of the method: as §1
[17] = tested on: KM12; test: Antitumor activity against KM12 cells; assay type: functional; details: Homo sapiens
[18] = tested on: MDA-MB-231; test: Antitumor activity against MDA-MB-231 cells; assay type: functional; details: Homo sapiens
[19] = Antitumor activity against HL60 (TB) cells; assay type: functional, HL-60(TB); details: Homo sapiens, HL-60
Summary of the method: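 NCI 60-cell-line in vitro screen (leukaemia subpanel). Compound tested at five 10-fold dilutions from 10^-4 to 10^-8 M. Dose-response parameters: GI50 (concentration giving 50% net growth inhibition), TGI (total growth inhibition) and LC50 (50% net cell death), each reported as log10 of molar concentration.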

[20] = tested on: OVCAR-8; test: Antitumor activity against OVCAR8 cells; assay type: functional; details: Homo sapiens
[21] = tested on: MDA-MB-435; test: Antitumor activity against MDA-MB-435 cells; assay type: functional; details: Homo sapiens
[22] = tested on: SNB-75; test: Antitumor activity against SNB75 cells; assay type: functional; details: Homo sapiens; summary of the method: as §2
[23] = tested on: CAKI-1; test: Antitumor activity against CAKI1 cells; assay type: functional; details: Homo sapiens
[24] = tested on: M14; test: Antitumor activity against M14 cells; assay type: functional; details: Homo sapiens
[25] = tested on: A498; test: Antitumor activity against A498 cells; assay type: functional; details: Homo sapiens
[26] = tested on: MCF7; test: Antitumor activity against MCF7 cells; assay type: functional; details: Homo sapiens
[27] = tested on: CCRF-CEM; test: Antitumor activity against CCRF-CEM cells; assay type: functional; details: Homo sapiens
[28] = tested on: SR; test: Antitumor activity against SR cells; assay type: functional; details: Homo sapiens; summary of the method: as §2
[29] = tested on: SF-268; test: Antitumor activity against SF268 cells; assay type: functional; details: Homo sapiens
[30] = tested on: DU-145; test: Antitumor activity against DU145 cells; assay type: functional; details: Homo sapiens
[31] = tested on: SK-MEL-5; test: Antitumor activity against SK-MEL-5 cells; assay type: functional; details: Homo sapiens; summary of the method: as §2
[32] = Antitumor activity against NCI-H322 cells; assay type: functional; details: Homo sapiens
[33] = tested on: SNB-19; test: Antitumor activity against SNB19 cells; assay type: functional; details: Homo sapiens; summary of the method: as §2
[34] = Antitumor activity against MALME 3M cells; assay type: functional; details: Homo sapiens
[35] = tested on: HOP-62; test: Antitumor activity against HOP62 cells; assay type: functional; details: Homo sapiens
[36] = tested on: COLO 205; test: Antitumor activity against COLO205 cells; assay type: functional; details: Homo sapiens
[37] = tested on: MOLT-4; test: Antitumor activity against MOLT4 cells; assay type: functional; details: Homo sapiens
[38] = tested on: A549; test: Antitumor activity against A549 cells; assay type: functional; details: Homo sapiens
[39] = tested on: SK-OV-3; test: Antitumor activity against SKOV3 cells; assay type: functional; details: Homo sapiens; summary of the method: as §2
[40] = tested on: HT-29; test: Antitumor activity against HT29 cells; assay type: functional; details: Homo sapiens
[41] = read-out: Log LC50 (the source's name) (converted)

O=C(NNS(=O)(=O)c1ccc(Cl)cc1Cl)c1cccnc1Nc1ccc(Cl)cc1
GI50 [1]: 29.5 µM
LC50 [1]: > 100 µM
TGI ([1]; read-out: Log TGI (converted)): 93.3 µM
GI50 [2]: 30.2 µM
CC50 [2, 41]: > 100 µM
TGI ([2]; read-out: Log TGI (converted)): 77.6 µM
GI50 [3]: 12.9 µM
LC50 [3]: 50.1 µM
TGI ([3]; read-out: Log TGI (converted)): 25.7 µM
MIC [4]: > 25 µg/mL
GI50 [5]: 34.7 µM
LC50 [5]: > 100 µM
TGI ([5]; read-out: Log TGI (converted)): 100 µM
GI50 [6]: 19.5 µM
LC50 (lethal concentration, 50%) [6]: > 100 µM
TGI ([6]; read-out: Log TGI (converted)): 49 µM
GI50 [7]: 13.5 µM
LC50 [7]: 61.7 µM
TGI ([7]; read-out: Log TGI (converted)): 28.8 µM
MIC [8]: 14 µg/mL (≈ 29.7 µM)
GI50 [9]: 22.9 µM
LC50 [9]: > 100 µM
TGI ([9]; read-out: Log TGI (converted)): 60.3 µM
GI50 [10]: 26.3 µM
LC50 [10]: > 100 µM
TGI ([10]; read-out: Log TGI (converted)): > 100 µM
GI50 [11]: 17.8 µM
CC50 [11, 41]: 97.7 µM
TGI ([11]; read-out: Log TGI (converted)): 41.7 µM
GI50 [12]: 15.5 µM
LC50 [12]: 53.7 µM
TGI ([12]; read-out: Log TGI (converted)): 28.8 µM
GI50 [13]: 20.9 µM
LC50 [13]: > 100 µM
TGI ([13]; read-out: Log TGI (converted)): 46.8 µM
GI50 [14]: 17 µM
LC50 [14]: > 100 µM
TGI ([14]; read-out: Log TGI (converted)): 43.7 µM
GI50 [15]: 33.1 µM
LC50 [15]: 100 µM
TGI ([15]; read-out: Log TGI (converted)): > 100 µM
MIC [16]: 15 µg/mL (≈ 31.8 µM)
GI50 [17]: 13.8 µM
CC50 [17, 41]: 58.9 µM
TGI ([17]; read-out: Log TGI (converted)): 28.8 µM
GI50 [18]: 19.1 µM
LC50 [18]: > 100 µM
TGI ([18]; read-out: Log TGI (converted)): 50.1 µM
GI50 [19]: 24 µM
LC50 [19]: 83.2 µM
TGI ([19]; read-out: Log TGI (converted)): 44.7 µM
GI50 [20]: 26.9 µM
CC50 [20, 41]: > 100 µM
TGI ([20]; read-out: Log TGI (converted)): 74.1 µM
GI50 [21]: 27.5 µM
LC50 [21]: > 100 µM
TGI ([21]; read-out: Log TGI (converted)): 81.3 µM
GI50 [22]: 22.4 µM
CC50 [22, 41]: > 100 µM
TGI ([22]; read-out: Log TGI (converted)): 85.1 µM
GI50 [23]: 20 µM
LC50 [23]: > 100 µM
TGI ([23]; read-out: Log TGI (converted)): 58.9 µM
GI50 [24]: 19.1 µM
LC50 [24]: 79.4 µM
TGI ([24]; read-out: Log TGI (converted)): 38.9 µM
GI50 [25]: 25.1 µM
LC50 [25]: 91.2 µM
TGI ([25]; read-out: Log TGI (converted)): 47.9 µM
GI50 [26]: 35.5 µM
LC50 [26]: > 100 µM
TGI ([26]; read-out: Log TGI (converted)): > 100 µM
LC50 [27]: > 100 µM
GI50 ([27]; read-out: GI50): 6.62 µM
TGI ([27]; read-out: Log TGI (converted)): > 100 µM
GI50 ([27]; read-out: pGI50 (converted)): 6.61 µM
GI50 [28]: 14.8 µM
LC50 [28]: 97.7 µM
TGI ([28]; read-out: Log TGI (converted)): 38 µM
GI50 [29]: 36.3 µM
LC50 [29]: > 100 µM
TGI ([29]; read-out: Log TGI (converted)): 100 µM
GI50 [30]: 41.7 µM
LC50 [30]: > 100 µM
TGI ([30]; read-out: Log TGI (converted)): > 100 µM
GI50 [31]: 14.1 µM
LC50 [31]: 61.7 µM
TGI ([31]; read-out: Log TGI (converted)): 29.5 µM
GI50 [32]: 14.8 µM
CC50 [32, 41]: > 100 µM
TGI ([32]; read-out: Log TGI (converted)): 40.7 µM
GI50 [33]: 26.9 µM
CC50 [33, 41]: > 100 µM
TGI ([33]; read-out: Log TGI (converted)): 100 µM
GI50 [34]: 34.7 µM
CC50 [34, 41]: > 100 µM
TGI ([34]; read-out: Log TGI (converted)): 34.7 µM
GI50 [35]: 16.6 µM
CC50 [35, 41]: 85.1 µM
TGI ([35]; read-out: Log TGI (converted)): 38 µM
GI50 [36]: 12 µM
LC50 [36]: 49 µM
TGI ([36]; read-out: Log TGI (converted)): 24.5 µM
GI50 [37]: 19.5 µM
LC50 [37]: > 100 µM
TGI ([37]; read-out: Log TGI (converted)): 57.5 µM
GI50 [38]: 24.5 µM
LC50 [38]: > 100 µM
TGI ([38]; read-out: Log TGI (converted)): 70.8 µM
GI50 [39]: 17 µM
CC50 [39, 41]: > 100 µM
TGI ([39]; read-out: Log TGI (converted)): 52.5 µM
GI50 [40]: 22.9 µM
LC50 [40]: > 100 µM
TGI ([40]; read-out: Log TGI (converted)): 53.7 µM
